Measurements taken from ChEMBL document CHEMBL3425469, “Discovery of imidazo[2,1-b]thiazole HCV NS4B inhibitors exhibiting synergistic effect with other direct-acting antiviral agents” (J Med Chem, 2015).
pEC50: −log10 of the molar value.

Legend:
Hepatitis C virus [1] = assay: Antiviral activity against Hepatitis C virus genotype 1b Con 1 infected in human HuH7 cells at 5 nM after 72 hrs by luciferase assay in presence of 0.02 nM daclatasvir; type: functional, Hepacivirus hominis, Huh-7
How it was run: (§1)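 Huh-7 cells stably carrying a GT1b Con1 bicistronic luciferase replicon, seeded at 8000 cells/well. The test compound and the partner DAA are dosed orthogonally at various concentrations, final 0.5% DMSO, then incubated 72 h at 37°C. Bright-Glo luciferase read-out gives replicon inhibition as % of untreated control. Cytotoxicity is checked in parallel by CellTiter-Fluor. CI and DRI are derived by the Chou–Talalay median-effect method.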

Hepatitis C virus [2] = assay: Antiviral activity against Hepatitis C virus genotype 1b Con 1 infected in human HuH7 cells at 2.5 nM after 72 hrs by luciferase assay in presence of 0.02 nM daclatasvir; type: functional, Hepacivirus hominis, Huh-7
How it was run: (§2)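 Stable Con1 GT1b bicistronic luciferase replicon in Huh-7 cells, 8000 cells/well. Test compound and a marketed DAA or clemizole added alone or together at varied concentrations, 0.5% DMSO final. 72 h at 37°C, then luciferase read with Bright-Glo. Inhibition expressed as % of untreated control, with cytotoxicity run in parallel. CI and DRI derived by the Chou–Talalay median-effect method.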

Hepatitis C virus [3] = assay: Antiviral activity against Hepatitis C virus genotype 1b Con 1 infected in human HuH7 cells at 20 nM after 72 hrs by luciferase assay in presence of 7.5 uM clemizole; type: functional, Hepacivirus hominis, Huh-7; how it was run: as §1
Hepatitis C virus [4] = assay: Antiviral activity against Hepatitis C virus genotype 1b Con 1 infected in human HuH7 cells at 40 nM after 72 hrs by luciferase assay in presence of 12.5 uM clemizole; type: functional, Hepacivirus hominis, Huh-7; how it was run: as §1
Hepatitis C virus [5] = assay: Antiviral activity against Hepatitis C virus genotype 1b Con 1 infected in human HuH7 cells at 5 nM after 72 hrs by luciferase assay in presence of 3 nM simeprevir; type: functional, Hepacivirus hominis, Huh-7; how it was run: as §1
Hepatitis C virus [6] = assay: Antiviral activity against Hepatitis C virus genotype 1b Con 1 infected in human HuH7 cells at 5 nM after 72 hrs by luciferase assay in presence of 0.04 nM daclatasvir; type: functional, Hepacivirus hominis, Huh-7; how it was run: as §1
Hepatitis C virus [7] = assay: Antiviral activity against Hepatitis C virus genotype 1b harboring F98C mutation transfected in human HuH7 cells after 72 hrs by luciferase assay; type: functional, cell-based, Hepacivirus hominis; settings: Huh-7, 72 h
How it was run: (§3)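 Huh-7 cells were transiently electroporated with genotype 1b replicon RNA carrying the specified mutation and plated at 10000 cells/well. Compounds were added at 0.5% DMSO final for 72 h at 37°C. Read-out was Bright-Glo luciferase. EC50 is the mean of two independent runs within 2-fold of each other. A reference drug EC50 was measured alongside each mutant replicon to validate it.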

Hepatitis C virus [8] = assay: Antiviral activity against Hepatitis C virus genotype 1b Con 1 infected in human HuH7 cells at 2.5 nM after 72 hrs by luciferase assay in presence of 240 nM sofobuvir; type: functional, Hepacivirus hominis, Huh-7; how it was run: as §2
Hepatitis C virus [9] = assay: Antiviral activity against Hepatitis C virus genotype 1b Con 1 infected in human HuH7 cells at 160 nM after 72 hrs by luciferase assay in presence of 0.02 nM daclatasvir; type: functional, Hepacivirus hominis, Huh-7; how it was run: as §2
Hepatitis C virus [10] = assay: Antiviral activity against Hepatitis C virus genotype 1b Con 1 infected in human HuH7 cells at 10 nM after 72 hrs by luciferase assay in presence of 0.08 nM daclatasvir; type: functional, Hepacivirus hominis, Huh-7; how it was run: as §2
Hepatitis C virus [11] = assay: Antiviral activity against Hepatitis C virus genotype 1b Con 1 infected in human HuH7 cells at 160 nM after 72 hrs by luciferase assay in presence of 0.04 nM daclatasvir; type: functional, Hepacivirus hominis, Huh-7; how it was run: as §2
Hepatitis C virus [12] = assay: Antiviral activity against Hepatitis C virus genotype 1b Con 1 infected in human HuH7 cells at 40 nM after 72 hrs by luciferase assay in presence of 3 nM simeprevir; type: functional, Hepacivirus hominis, Huh-7; how it was run: as §1
Hepatitis C virus [13] = assay: Antiviral activity against Hepatitis C virus genotype 1b Con 1 infected in human HuH7 cells at 80 nM after 72 hrs by luciferase assay in presence of 30 nM sofobuvir; type: functional, Hepacivirus hominis, Huh-7; how it was run: as §1
Hepatitis C virus [14] = assay: Antiviral activity against Hepatitis C virus genotype 1b Con 1 infected in human HuH7 cells at 40 nM after 72 hrs by luciferase assay in presence of 15 uM clemizole; type: functional, Hepacivirus hominis, Huh-7; how it was run: as §1
Hepatitis C virus [15] = assay: Antiviral activity against Hepatitis C virus genotype 1b harboring Y448H NS5B (palm) mutation transfected in human HuH7 cells after 72 hrs by luciferase assay; type: functional, cell-based, Hepacivirus hominis; settings: Huh-7, 72 h; how it was run: as §3
Hepatitis C virus [16] = assay: Antiviral activity against Hepatitis C virus genotype 1b Con 1 infected in human HuH7 cells at 40 nM after 72 hrs by luciferase assay in presence of 140 nM sofobuvir; type: functional, Hepacivirus hominis, Huh-7; how it was run: as §1
Hepatitis C virus [17] = assay: Antiviral activity against Hepatitis C virus genotype 1b Con1 infected in human HuH7 cells after 72 hrs by luciferase assay; type: functional, cell-based, Hepacivirus hominis; settings: genotype 1b Con 1, Huh-7, 72 h
How it was run: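 Huh-7 cells stably carrying a genotype 1b Con1 bicistronic luciferase replicon, seeded at 8000 cells/well. Compounds were added at 0.5% DMSO final and incubated at 37°C for 72 h. Read-out was Bright-Glo luciferase, with cell proliferation measured by CellTiter-Fluor. EC50 is the mean of at least two independent runs. Some values are given as percent inhibition at 10 µM.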

Hepatitis C virus [18] = assay: Antiviral activity against Hepatitis C virus genotype 1b Con 1 infected in human HuH7 cells at 10 nM after 72 hrs by luciferase assay in presence of 120 nM sofobuvir; type: functional, Hepacivirus hominis, Huh-7; how it was run: as §2
Hepatitis C virus [19] = assay: Antiviral activity against Hepatitis C virus genotype 1b harboring S282T NS5B (active site) mutation transfected in human HuH7 cells after 72 hrs by luciferase assay; type: functional, cell-based, Hepacivirus hominis; settings: Huh-7, 72 h; how it was run: as §3
Hepatitis C virus [20] = assay: Antiviral activity against Hepatitis C virus genotype 1b harboring V105M mutation transfected in human HuH7 cells after 72 hrs by luciferase assay; type: functional, cell-based, Hepacivirus hominis; settings: Huh-7, 72 h; how it was run: as §3
Hepatitis C virus [21] = assay: Antiviral activity against Hepatitis C virus genotype 1b Con 1 infected in human HuH7 cells at 20 nM after 72 hrs by luciferase assay in presence of 6 nM simeprevir; type: functional, Hepacivirus hominis, Huh-7; how it was run: as §1
Hepatitis C virus [22] = assay: Antiviral activity against Hepatitis C virus genotype 1b Con 1 infected in human HuH7 cells at 40 nM after 72 hrs by luciferase assay in presence of 5 uM clemizole; type: functional, Hepacivirus hominis, Huh-7; how it was run: as §1
Hepatitis C virus [23] = assay: Antiviral activity against Hepatitis C virus genotype 1b Con 1 infected in human HuH7 cells at 10 nM after 72 hrs by luciferase assay in presence of 30 nM sofobuvir; type: functional, Hepacivirus hominis, Huh-7; how it was run: as §2
Hepatitis C virus [24] = assay: Antiviral activity against Hepatitis C virus genotype 1b Con 1 infected in human HuH7 cells at 80 nM after 72 hrs by luciferase assay in presence of 17.5 uM clemizole; type: functional, Hepacivirus hominis, Huh-7; how it was run: as §1
Hepatitis C virus [25] = assay: Antiviral activity against Hepatitis C virus genotype 1b Con 1 infected in human HuH7 cells at 2.5 nM after 72 hrs by luciferase assay in presence of 0.16 nM daclatasvir; type: functional, Hepacivirus hominis, Huh-7; how it was run: as §2
Hepatitis C virus [26] = assay: Antiviral activity against Hepatitis C virus genotype 1b Con 1 infected in human HuH7 cells at 10 nM after 72 hrs by luciferase assay in presence of 0.02 nM daclatasvir; type: functional, Hepacivirus hominis, Huh-7; how it was run: as §2
Hepatitis C virus [27] = assay: Antiviral activity against Hepatitis C virus genotype 1b Con 1 infected in human HuH7 cells at 10 nM after 72 hrs by luciferase assay in presence of 10 uM clemizole; type: functional, Hepacivirus hominis, Huh-7; how it was run: as §2

O=C(c1nc2scc(C3CC3)n2c1Cl)N1CCN(C2CCCC2)C(=O)C1
CI (Hepatitis C virus [1]): 1.21
CI (Hepatitis C virus [2]): 1.2
CI (Hepatitis C virus [3]): 0.56
CI (Hepatitis C virus [4]): 0.76
CI (Hepatitis C virus [5]): 1.22
CI (Hepatitis C virus [6]): 0.89
pEC50 (Hepatitis C virus [7]): 4.57
CI (Hepatitis C virus [8]): 0.83
CI (Hepatitis C virus [9]): 0.5
CI (Hepatitis C virus [10]): 0.69
CI (Hepatitis C virus [11]): 0.42
CI (Hepatitis C virus [12]): 0.74
CI (Hepatitis C virus [13]): 0.91
CI (Hepatitis C virus [14]): 0.94
pEC50 (Hepatitis C virus [15]): 8.10
CI (Hepatitis C virus [16]): 0.57
pEC50 (Hepatitis C virus [17]): 7.80
CI (Hepatitis C virus [18]): 0.7
pEC50 (Hepatitis C virus [19]): 7.82
pEC50 (Hepatitis C virus [20]): 4.56
CI (Hepatitis C virus [21]): 0.48
CI (Hepatitis C virus [22]): 1.03
CI (Hepatitis C virus [23]): 0.69
CI (Hepatitis C virus [24]): 1.11
CI (Hepatitis C virus [25]): 0.98
CI (Hepatitis C virus [26]): 1.14
CI (Hepatitis C virus [27]): 0.68
